According to ChEMBL document CHEMBL2062368, “The cell adhesion and proliferation activities of a peptide derived from human tenascin-C are dependent on two Ile residues” (Bioorg Med Chem, 2012):
Calls of active or inactive are those of the source. The calls are words filed in the database; no cut-off is given here.

Legend:
Format in all cases: cell-based
Conditions in all cases: NIH3T3
[1] = target: T1, Syndecan-4 (Mus musculus) (UniProt O35988); assay: Binding affinity to syndecan 4 in mouse NIH/3T3 cells assessed as stimulation of beta 1 integrin-mediated cell adhesion at 50 ug/ml […] by microscopic analysis
T1 sequence (whole entry): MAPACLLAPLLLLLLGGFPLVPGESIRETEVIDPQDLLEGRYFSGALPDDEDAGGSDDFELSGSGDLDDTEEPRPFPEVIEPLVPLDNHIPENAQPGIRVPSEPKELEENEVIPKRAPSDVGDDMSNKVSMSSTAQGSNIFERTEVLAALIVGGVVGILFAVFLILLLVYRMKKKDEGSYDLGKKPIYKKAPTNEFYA
Summary of the method: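 Wells coated with fibronectin at 37 °C, blocked with BSA. NIH-3T3 cell suspension plus peptide (50 µg/ml) or PBS control incubated 1 h at 37 °C. Non-adhered cells washed off; attached cells counted by microscope in 4 independent fields. Mean ± S.E. of triplicate measurements.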

[2] = target: T1, Syndecan-4 (Mus musculus); assay: Binding affinity to syndecan 4 in mouse NIH/3T3 cells assessed as stimulation of beta 1 integrin-mediated cell spreading at 50 ug/ml […] by microscopic analysis
Summary of the method: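 Fibronectin-coated, BSA-blocked wells; NIH-3T3 cells incubated with peptide (50 µg/ml) or PBS control for 1 h at 37 °C, then washed. Spread cells counted under a microscope in 4 independent fields; mean ± S.E. of triplicates.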

[3] = target: T1, Syndecan-4 (Mus musculus); assay: Binding affinity to syndecan 4 in mouse NIH/3T3 cells assessed as increase in cell proliferation at 25 to 50 ug/ml after 2 days by MTT assay relative to TNIIIA2 peptide
Summary of the method: (§1)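 NIH-3T3 cells with peptide at 25 and 50 µg/ml on fibronectin-coated, BSA-blocked wells, 2 days at 37 °C. MTT (0.5 mg/ml in phenol-red-free RPMI-1640) added for a further 3 h. Dye solubilized in acidic isopropanol (0.04 M HCl), absorbance read at 570 nm minus 650 nm background.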

[4] = target: T1, Syndecan-4 (Mus musculus); assay: Binding affinity to syndecan 4 in mouse NIH/3T3 cells assessed as induction of cell proliferation at 25 to 50 ug/ml after 2 days by MTT assay; summary of the method: as §1

Substance | Activity [1] | Activity [2] | fold change (FC) [3] | Activity [4]
H-RSTDLPGLAAATHYTITIRGVKC-OH | inactive | inactive | 2 | –
H-RSTDLPGLKAATHATITIRGVKC-OH | Active | inactive | – | –
H-RSTDLPGLKAATHYTATIRGVKC-OH | Active | inactive | – | inactive
H-RSTDLPGLKAATHYTITARGVKC-OH | Active | inactive | – | inactive
H-RSTDLPGLKAATHYTITIAGVKC-OH | inactive | inactive | – | Active
H-RSTDLPGLKAATHYTITIRGVKC-OH | Active | Active | – | Active

Results, then the substance that gave them:

Activity [1] | Activity [2] | fold change (FC) [3] | Activity [4] | Substance
inactive | inactive | 2 | – | H-ASTDLPGLKAATHYTITIRGVKC-OH
Active | – | – | – | H-RSTDLPGLKAATHYAITIRGVKC-OH
Active | – | – | – | H-RSTDLPGLKAATHYTIAIRGVKC-OH
